Data set [1] in a line: folding enthalpy; higher = less favourable; fluorescence melt of hairpins on a sequencing array, two-state fit. The conditions noted are these: sodium 0.088 M. In outline:
(§1)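 Folding enthalpy and melting temperature come from bootstrapped two-state fits to Cy3 fluorescence of library hairpins carrying annealed Cy3 and quencher oligos on a sequenced MiSeq flow cell. Imaging was done in 50 mM Na-HEPES pH 8.0, 25 mM NaCl, stepping by 2.5 °C up to 60 °C, and signals were normalised to pre-quench Cy3 and to control constructs. Results of four replicates were combined by inverse variance, and fitted temperatures were raised by 9.35 °C to match UV melts.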

Data set [2] can be described thus: melting temperature; fluorescence melt of hairpins on a sequencing array, two-state fit, raised by 9.35 °C to match UV melts. The conditions noted are these: sodium 0.088 M. In outline:
as §1

For the sequence GGAATCGAAAGATGATCC ((((((....)))..))), the folding enthalpy in data set [1] was -17.8 kcal/mol. For the same sequence, the Tm in data set [2] came out at 29 °C.

Regarding GTCTTGCGAAAGCAGAC (((.(((....)))))), the folding enthalpy in data set [1] was -22.8 kcal/mol. In addition, the Tm in data set [2] came out at 52.1 °C.

For the sequence GCTGCGCGAAAGCTTAGC (((..((....))..))), the folding enthalpy in data set [1] was -20.5 kcal/mol. For the same sequence, the Tm in data set [2] is 39.6 °C.

For GCCTCGCGAAAGCGGTGC ((..(((....)))..)), in data set [1], the folding enthalpy was -14.1 kcal/mol. Moreover, the Tm in data set [2] was determined as 43.7 °C.

As for GCGGAGCTCCGC ((((....)))), the folding enthalpy in data set [1] is -20.9 kcal/mol. The Tm in data set [2] came to 55.2 °C.

Consider GCGTCCGACGC ((((...)))), for which, in data set [1], the folding enthalpy is -27.1 kcal/mol. In data set [2], the Tm stood at 53.9 °C.

For the sequence GCGCTACGAAAGTATCGC (((.(((....))).))), the folding enthalpy in data set [1] was -42.1 kcal/mol. Further, the Tm in data set [2] worked out at 53.9 °C.

For GATTAACCGAAAGGTATC (((..(((....)))))), in data set [1], the folding enthalpy is -12.7 kcal/mol. In data set [2], the Tm was found to be 27.6 °C.

For the sequence GTTGTTGGAAACAATAGC (.(.(((....))).).), the folding enthalpy in data set [1] is -11.9 kcal/mol. In addition, the Tm in data set [2] came out at 31.2 °C.

For GTTGACGGAAACGTCAGC (.(((((....))))).), the folding enthalpy in data set [1] is -22 kcal/mol. In addition, the Tm in data set [2] was 52.5 °C.

For GCGTGGCGAAAGCTTCGC (((..((....))..))), the folding enthalpy in data set [1] was -23.6 kcal/mol. For the same sequence, in data set [2], the Tm is 59.5 °C.

As to GACGTCGGAAACGACATC ((.((((....)))).)), the folding enthalpy in data set [1] was -12.7 kcal/mol. The Tm in data set [2] is 37.2 °C.

Consider GATCCCACACGGGATC ((((((....)))))), for which, in data set [1], the folding enthalpy was -43.7 kcal/mol. In addition, the Tm in data set [2] worked out at 63.1 °C.

Turning to GCCAGAGGAAACTTTGGC ((((.((....)).)))), in data set [1], the folding enthalpy was -32.8 kcal/mol. For the same sequence, in data set [2], the Tm came to 47.4 °C.

With GTGGTGCGAAAGCAACAC (((.(((....))).))), in data set [1], the folding enthalpy was -28.8 kcal/mol. Also, the Tm in data set [2] was 68.9 °C.

As for GGTGCATCGAAAGATACC (((..(((....)))))), in data set [1], the folding enthalpy was -10.2 kcal/mol. The Tm in data set [2] is 27.9 °C.

Take GCACGGGGAAACCCGCGC ((.((((....)))).)): in data set [1], the folding enthalpy is -36.1 kcal/mol. For the same sequence, the Tm in data set [2] came out at 58.4 °C.

On to GATCCGCACCCGGATC ((((((....)))))), for which the folding enthalpy in data set [1] was -38.6 kcal/mol. In data set [2], the Tm was 55.4 °C.

Turning to GATCGAAATTCGATC ((((((...)))))), the folding enthalpy in data set [1] is -33.7 kcal/mol. The Tm in data set [2] came out at 48.9 °C.

For GTGTACGAAAGTATCCAC ((((((....)))..))), the folding enthalpy in data set [1] is -18.3 kcal/mol. Moreover, in data set [2], the Tm stood at 26.4 °C.

Regarding CGTCCCCGGAAACGGACG (((..(((....)))))), in data set [1], the folding enthalpy was -21.1 kcal/mol. In data set [2], the Tm turned out to be 42.2 °C.

As to GCAAGCGAAAGCTGGTGC ((((((....)))..))), in data set [1], the folding enthalpy is -20.9 kcal/mol. Besides, the Tm in data set [2] worked out at 47.6 °C.

For the sequence GACCAGGGAAACCCGGTC ((((.((....)).)))), the folding enthalpy in data set [1] is -37.7 kcal/mol. Besides, in data set [2], the Tm came to 50.1 °C.

GCGCACGGAAACATGCGC (((((.(....).))))): in data set [1], the folding enthalpy was -37.5 kcal/mol. The Tm in data set [2] was 59 °C.

For the sequence GATCTATTCATAGATC ((((((....)))))), the folding enthalpy in data set [1] is -35.8 kcal/mol. The Tm in data set [2] was 49.9 °C.

In the case of GGTGAAGGAAACTTTGCC ((..(((....)))..)), in data set [1], the folding enthalpy is -25.4 kcal/mol. For the same sequence, the Tm in data set [2] is 34.6 °C.

As for GAGAAGAAATTCTC (((((....))))), the folding enthalpy in data set [1] is -9.49 kcal/mol. Moreover, in data set [2], the Tm stood at 28.9 °C.

Consider GTTCGACGAAAGTCAAC (((.(((....)))))), for which the folding enthalpy in data set [1] was -15.8 kcal/mol. Also, in data set [2], the Tm was found to be 36.8 °C.

As to GAGAACGAAAGTTACTC ((((((....))).))), the folding enthalpy in data set [1] is -12.4 kcal/mol. In addition, the Tm in data set [2] came out at 31.1 °C.

Turning to GCCATACGAAAGTAAGGC (((.(((....))).))), the folding enthalpy in data set [1] was -35.1 kcal/mol. Moreover, the Tm in data set [2] is 52.6 °C.

Regarding GCATAGCGAAAGCGATGC ((((.((....)).)))), the folding enthalpy in data set [1] was -30.9 kcal/mol. The Tm in data set [2] was determined as 66.1 °C.

As for GCACAAGCGAAAGCTTGC (((..(((....)))))), the folding enthalpy in data set [1] is -7.33 kcal/mol. Moreover, the Tm in data set [2] worked out at 37.8 °C.

With GTGCCTGGAAACAGGTGC (..((((....))))..), the folding enthalpy in data set [1] is -23.2 kcal/mol. For the same sequence, the Tm in data set [2] was found to be 48.9 °C.

In the case of GCTTATGGAAACACAAGC ((((.((....)).)))), in data set [1], the folding enthalpy is -26.2 kcal/mol. For the same sequence, in data set [2], the Tm worked out at 33.2 °C.

Consider GCATAAACGAAAGTTTGC (((..(((....)))))), for which the folding enthalpy in data set [1] was -18.5 kcal/mol. The Tm in data set [2] turned out to be 37.4 °C.

Regarding GCTCCAGGAAACTGGGGC ((.((((....)))).)), the folding enthalpy in data set [1] is -39.6 kcal/mol. Besides, the Tm in data set [2] amounted to 57.6 °C.

With GTCGTCGAAAGACATGAC ((((((....)))..))), in data set [1], the folding enthalpy is -17.4 kcal/mol. Also, the Tm in data set [2] is 38.5 °C.

For the origin of these results see the array DNA melting data of Ke et al. (doi:10.1101/2024.01.08.574731).
